Measured values pooled from the literature.
Each line is one published result; the experiments were not run side by side.
CASP8: Caspase-8 (CASP8, Homo sapiens, UniProt Q14790)
ABHD6: Monoacylglycerol lipase ABHD6 (ABHD6, Homo sapiens, UniProt Q9BV23)
HTR5A: 5-hydroxytryptamine receptor 5A (HTR5A, Homo sapiens, UniProt P47898)

Structure (SMILES)	target	assay	setting	inhibition [%]
CCN(CC)CCCC[C@H](NC(=O)[C@H](CC(C)C)NC(=O)[C@H](C)NC(=O)[C@H](Cc1ccccc1)NC(=O)c1ccc(C(C)(C)C)cc1)C(=O)N[C@@H](CO)C(=O)OC	Neurotensin receptor type 1 (NTSR1, Homo sapiens, UniProt P30989)	ligand displacement, radioligand	10 µM	-10
CN(C)C(=O)COC(=O)Cc1ccc(OC(=O)c2ccc(NC(=N)N)cc2)cc1	CASP8	enzyme activity, inhibitor	10 µM	0
CN(C)C(=O)Oc1nsnc1N1CCCCC1	ABHD6	enzyme activity, inhibitor, fluorescence	1 µM, lysate	10
Cn1cc(-c2cccc(N3CCc4c(sc5c4CC(C)(C)C5)C3=O)c2CO)cc(Nc2ccncn2)c1=O	Mast/stem cell growth factor receptor Kit (KIT, Homo sapiens, UniProt P10721, V654A)	enzyme activity, inhibitor	1 µM	-7
COc1ccccc1N(C)C(=O)Oc1nsnc1N1CCCCC1	ABHD6	enzyme activity, inhibitor, fluorescence	1 µM, lysate	11
CN(CCN1CCC(OC(=O)Nc2ccccc2-c2ccccc2)CC1)C(=O)c1ccc(CN2CCC(C(N)=O)CC2)cc1	Histamine H2 receptor (Cavia porcellus, UniProt P47747)	ligand displacement, radioligand	1 µM	22
CCOC(=O)c1ccc(OC(=O)CCCCCNC(=N)N)cc1	CASP8	enzyme activity, inhibitor	10 µM	1
c1ccc(C(NCCNC(c2ccccc2)c2ccccc2)c2ccccc2)cc1	D(4) dopamine receptor (DRD4, Homo sapiens, UniProt P21917, del265-296)	cell-free assay	10 µM	10
C#Cc1n[nH]c2c(-c3cn([C@@H](C)c4ccccn4)c(=O)[nH]c3=O)cc(F)cc12	Calcium/calmodulin-dependent protein kinase type 1 (CAMK1, Homo sapiens, UniProt Q14012)	enzyme activity, inhibitor	0.1 µM	5.7
COc1cc2c3c(c1OC)-c1cc4c(cc1CC3N(C)CC2)OCO4 (racemic)	HTR5A	ligand displacement, radioligand	10 µM	92.8
C#Cc1n[nH]c2c(-c3cn([C@@H](C)c4ccccc4)c(=O)[nH]c3=O)cc(F)cc12	RAC-beta serine/threonine-protein kinase (AKT2, Homo sapiens, UniProt P31751)	enzyme activity, inhibitor	0.1 µM	4
O=C1N=C(N2CCCCN2)S/C1=C\c1ccc(F)cc1O	HTR5A	ligand displacement, radioligand	10 µM	< 10
N=C(N)c1ccc2cc(OC(=O)c3ccc(N=C(N)N)cc3)ccc2c1	CASP8	enzyme activity, inhibitor	10 µM	0
Cn1cc(-c2cc(F)cc(N3CCn4c(cc5c4CCCC5)C3=O)c2CO)cc(Nc2ccc(N3CCN(C4COC4)CC3)cn2)c1=O	Casein kinase II subunit alpha (CSNK2A1, Homo sapiens, UniProt P68400)	enzyme activity, inhibitor	0.1 µM	18
